Data from ChEMBL document CHEMBL1123096, “Alpha-adrenoreceptor reagents. 3. Synthesis of some 2-substituted 1,4-benzodioxans as selective presynaptic alpha 2-adrenoreceptor antagonists” (J Med Chem, 1985).

Columns and labels:
[1] = target: Adrenergic receptor alpha-2 (Rattus norvegicus) (UniProt P22086+P19328+P22909); test: Presynaptic antagonist activity towards alpha-2 adrenergic receptor.; format: functional
How it was run: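 Vas deferens from rat or mouse; the mouse tissue was in Mg-free Krebs at 30 °C under 0.5 g tension, stimulated at 0.1 Hz, 3 ms, 100–140 V, giving a twitch of about 100 mg. […] Standard curves were run before and after the test curve.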

[2] = target: Adrenergic receptor alpha-1 (Rattus norvegicus) (UniProt P15823+P23944+P43140); test: post-synaptic antagonist activity towards alpha-1 adrenergic receptor was determined. Concentration giving a dose response to phenylephrine (idazoxan=1) was reported.; format: functional
How it was run: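 Rat anococcygeus, postsynaptic α1 antagonism. At least five phenylephrine concentration–response curves were run alone, then at least four with the antagonist present.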

[3] = target: Adrenergic receptor alpha (Rattus norvegicus) (UniProt P15823+P23944+P43140+P22086+P19328+P22909); test: Selectivity as ratio […] against alpha-2 receptor to that of alpha-1 receptor.; format: protein assay

Chain of Adrenergic receptor alpha-2 (Rattus norvegicus) (P19328 whole entry, looked up): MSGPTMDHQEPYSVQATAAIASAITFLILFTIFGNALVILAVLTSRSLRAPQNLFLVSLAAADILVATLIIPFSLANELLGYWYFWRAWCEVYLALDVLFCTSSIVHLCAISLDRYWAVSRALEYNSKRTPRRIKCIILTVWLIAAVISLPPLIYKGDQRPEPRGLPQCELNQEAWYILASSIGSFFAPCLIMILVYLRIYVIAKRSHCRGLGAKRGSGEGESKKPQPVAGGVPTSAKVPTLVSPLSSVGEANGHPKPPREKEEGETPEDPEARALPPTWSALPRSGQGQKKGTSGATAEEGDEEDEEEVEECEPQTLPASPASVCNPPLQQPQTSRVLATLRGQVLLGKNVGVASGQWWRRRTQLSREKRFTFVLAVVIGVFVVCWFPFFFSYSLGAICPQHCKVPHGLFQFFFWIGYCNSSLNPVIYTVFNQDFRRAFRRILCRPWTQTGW
Chain of Adrenergic receptor alpha-2 (Rattus norvegicus) (P22086 whole entry, looked up): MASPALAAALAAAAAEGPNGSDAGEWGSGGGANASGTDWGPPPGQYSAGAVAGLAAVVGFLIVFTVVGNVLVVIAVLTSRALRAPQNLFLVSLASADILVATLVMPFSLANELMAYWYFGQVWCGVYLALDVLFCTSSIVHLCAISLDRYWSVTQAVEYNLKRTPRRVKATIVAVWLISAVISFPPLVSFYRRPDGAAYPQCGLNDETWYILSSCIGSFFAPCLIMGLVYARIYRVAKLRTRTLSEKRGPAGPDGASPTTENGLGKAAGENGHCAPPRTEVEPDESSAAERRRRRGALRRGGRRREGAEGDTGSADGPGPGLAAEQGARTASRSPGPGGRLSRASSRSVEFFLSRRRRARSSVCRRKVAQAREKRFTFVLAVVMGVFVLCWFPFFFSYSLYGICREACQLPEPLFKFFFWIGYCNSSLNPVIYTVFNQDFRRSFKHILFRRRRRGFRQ
Chain of Adrenergic receptor alpha-2 (Rattus norvegicus) (P22909 whole entry, looked up): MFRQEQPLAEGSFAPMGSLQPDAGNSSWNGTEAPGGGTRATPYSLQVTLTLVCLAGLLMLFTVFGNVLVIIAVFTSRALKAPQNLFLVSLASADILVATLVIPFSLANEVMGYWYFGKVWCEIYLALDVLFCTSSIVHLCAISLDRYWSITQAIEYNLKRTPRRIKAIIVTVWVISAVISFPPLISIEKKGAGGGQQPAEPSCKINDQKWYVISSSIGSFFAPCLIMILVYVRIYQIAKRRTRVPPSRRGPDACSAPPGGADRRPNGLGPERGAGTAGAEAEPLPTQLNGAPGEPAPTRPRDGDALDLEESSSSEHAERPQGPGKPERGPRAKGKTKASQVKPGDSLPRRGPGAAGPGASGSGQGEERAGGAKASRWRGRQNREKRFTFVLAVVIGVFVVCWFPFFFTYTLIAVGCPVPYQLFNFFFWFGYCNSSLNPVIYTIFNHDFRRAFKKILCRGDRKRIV
Chain of Adrenergic receptor alpha-1 (Rattus norvegicus) (P15823 whole entry, looked up): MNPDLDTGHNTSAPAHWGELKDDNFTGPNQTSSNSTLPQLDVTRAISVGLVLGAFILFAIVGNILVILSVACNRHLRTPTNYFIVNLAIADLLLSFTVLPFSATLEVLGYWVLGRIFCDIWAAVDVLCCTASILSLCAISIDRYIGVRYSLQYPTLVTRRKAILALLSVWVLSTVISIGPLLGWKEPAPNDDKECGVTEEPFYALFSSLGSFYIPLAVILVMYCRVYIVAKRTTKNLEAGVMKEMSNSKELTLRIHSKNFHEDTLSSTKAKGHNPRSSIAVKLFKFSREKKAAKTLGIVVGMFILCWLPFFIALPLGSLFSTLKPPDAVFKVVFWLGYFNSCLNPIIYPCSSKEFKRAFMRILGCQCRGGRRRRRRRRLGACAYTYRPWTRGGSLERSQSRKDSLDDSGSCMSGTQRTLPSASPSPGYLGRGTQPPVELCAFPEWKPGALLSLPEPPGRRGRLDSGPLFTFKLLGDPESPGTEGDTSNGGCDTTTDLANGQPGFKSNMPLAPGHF
Chain of Adrenergic receptor alpha-1 (Rattus norvegicus) (P23944 whole entry, looked up): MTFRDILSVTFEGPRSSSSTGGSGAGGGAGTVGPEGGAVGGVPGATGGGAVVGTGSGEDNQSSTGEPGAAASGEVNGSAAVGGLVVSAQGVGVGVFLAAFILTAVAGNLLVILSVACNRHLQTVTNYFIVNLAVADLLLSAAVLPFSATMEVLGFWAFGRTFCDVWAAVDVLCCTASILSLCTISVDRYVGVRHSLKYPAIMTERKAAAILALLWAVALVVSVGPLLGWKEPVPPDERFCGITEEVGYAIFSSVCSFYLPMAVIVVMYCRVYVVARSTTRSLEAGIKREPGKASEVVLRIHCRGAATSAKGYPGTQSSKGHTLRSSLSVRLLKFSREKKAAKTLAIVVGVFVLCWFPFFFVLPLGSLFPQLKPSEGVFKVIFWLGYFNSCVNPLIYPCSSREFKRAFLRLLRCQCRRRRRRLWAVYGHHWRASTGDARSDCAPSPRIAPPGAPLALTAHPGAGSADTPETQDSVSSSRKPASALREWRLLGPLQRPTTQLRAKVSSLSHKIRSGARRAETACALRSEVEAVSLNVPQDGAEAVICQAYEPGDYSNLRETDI
Chain of Adrenergic receptor alpha-1 (Rattus norvegicus) (P43140 whole entry, looked up): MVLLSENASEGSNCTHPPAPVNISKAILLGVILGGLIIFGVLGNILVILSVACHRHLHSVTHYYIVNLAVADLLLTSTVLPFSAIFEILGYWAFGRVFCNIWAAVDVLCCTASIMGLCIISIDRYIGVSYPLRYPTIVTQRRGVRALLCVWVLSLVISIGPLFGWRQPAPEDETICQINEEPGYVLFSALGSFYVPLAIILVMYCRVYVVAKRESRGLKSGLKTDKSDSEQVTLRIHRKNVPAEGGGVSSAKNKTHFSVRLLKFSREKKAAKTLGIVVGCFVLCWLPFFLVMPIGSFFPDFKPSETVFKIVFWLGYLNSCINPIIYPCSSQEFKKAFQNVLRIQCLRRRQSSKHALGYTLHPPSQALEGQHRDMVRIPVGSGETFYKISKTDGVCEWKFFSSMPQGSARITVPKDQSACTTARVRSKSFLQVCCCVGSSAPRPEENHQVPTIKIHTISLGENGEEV

SMILES	potency relative to idazoxan [1]	Postsynaptic antagonist [2]	Ratio [3]
COc1ccc(COC2(C3=NCCN3)COc3ccccc3O2)cc1 (centres undefined)	0.6	4.8	0.13
CC(C)C1(C2=NCCN2)COc2ccccc2O1 (centres undefined)	0.024	< 0.006	–
c1ccc(CCOC2(C3=NCCN3)COc3ccccc3O2)cc1 (centres undefined)	1	8.8	0.14
CC1Oc2ccccc2OC1C1=NCCN1 (centres undefined)	0.002	0.023	0.087
CCCCCOC1(C2=NCCN2)COc2ccccc2O1 (centres undefined)	0.72	0.6	1.2
C#CCOC1(C2=NCCN2)COc2ccccc2O1 (centres undefined)	1.2	2.1	0.57
COCCOC1(C2=NCCN2)COc2ccccc2O1 (centres undefined)	0.2	1	0.2
C=CC1(C2=NCCN2)COc2ccccc2O1 (centres undefined)	1	0.3	3.3
COc1cc2c(cc1OC)OC(OC)(C1=NCCN1)CO2 (centres undefined)	0.006	0.05	0.1
COc1ccccc1COC1(C2=NCCN2)COc2ccccc2O1 (centres undefined)	1.7	2.3	0.75
Clc1ccc(COC2(C3=NCCN3)COc3ccccc3O2)cc1 (centres undefined)	1	2.46	0.4
OCCOC1(C2=NCCN2)COc2ccccc2O1 (centres undefined)	1.4	1	1.4
COC1(C2=NC(C)CN2)COc2ccccc2O1 (centres undefined)	0.09	1	0.09
OCCCCOC1(C2=NCCN2)COc2ccccc2O1 (centres undefined)	0.24	1	0.24
c1ccc2c(c1)OCC(C1=NCCN1)(C1CCCC1)O2 (centres undefined)	0.015	0.4	0.04
COc1ccc(OC2(C3=NCCN3)COc3ccccc3O2)cc1 (centres undefined)	0.34	2	0.17
c1ccc(C2(C3=NCCN3)COc3ccccc3O2)cc1 (centres undefined)	0.04	0.026	1.6
c1ccc(OC2(C3=NCCN3)COc3ccccc3O2)cc1 (centres undefined)	0.023	1	0.023
C1=C(C2(C3=NCCN3)COc3ccccc3O2)CCCC1 (centres undefined)	0.026	0.75	0.035
Clc1ccccc1COC1(C2=NCCN2)COc2ccccc2O1 (centres undefined)	0.36	1	0.36
C1=C(C2(C3=NCCN3)COc3ccccc3O2)CCC1 (centres undefined)	0.15	0.09	1.7
c1ccc2c(c1)OCC(OC1CCCC1)(C1=NCCN1)O2 (centres undefined)	0.16	1	0.16
Cc1cccc(OC2(C3=NCCN3)COc3ccccc3O2)c1 (centres undefined)	0.35	0.2	1.75
CCCCC1(C2=NCCN2)COc2ccccc2O1 (centres undefined)	1.5	2.2	0.68
CCCCCCCC1(C2=NCCN2)COc2ccccc2O1 (centres undefined)	0.9	1.1	0.85
